Experimental data from ChEMBL document CHEMBL1130160 (J Med Chem, 1997).
Calls of active or inactive are those of the source. The calls are words filed in the database; no cut-off is given here.

Legend:
Rattus norvegicus [1] = experiment: Minimum effective dose at which significant increase in uterine weight/body weight in rat was determined (in vivo); assay type: functional; settings: read-out: MED
Procedure, shortened: (§1)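 In 75-day OVX Sprague–Dawley rats dosed orally for 4 days, beginning 2 weeks post-ovariectomy with 5–6 rats per group, whole uteri were weighed the morning after fasting. MED is the lowest dose giving a significant (p≤0.05) rise in uterine weight/body weight, expressed as % increase over OVX controls ±SE.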

Rattus norvegicus [2] = experiment: Percent protection of bone mineral density in the distal femur of OVX rat at a dose of 0.1 mg/kg/day; assay type: functional
Procedure, shortened: (§2)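 OVX Sprague–Dawley rats (6-month old, or 75-day old in one case) were dosed orally each day for 35 days, starting 4 days after ovariectomy. Digitized X-rays of the right distal femoral metaphysis gave BMD. % protection = (test − OVX)/(sham − OVX) × 100, reported ±SE.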

Rattus norvegicus [3] = experiment: Percent decrease in serum cholesterol relative to OVX control at 10 mg/kg in rat was determined (in vivo); assay type: functional
Procedure, shortened: (§3)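 OVX Sprague–Dawley rats (75 days old), 5–6 per group, dosed once daily by oral gavage for 4 consecutive days, starting 14 days after ovariectomy. Vehicle was 20% β-hydroxycyclodextrin at 1 mL/kg, or 1.5% carboxymethylcellulose in some cases. Rats were fasted after the last dose and bled by cardiac puncture next morning.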

Rattus norvegicus [4] = experiment: Percent decrease in serum cholesterol relative to OVX control at 1.0 mg/kg in rats; assay type: functional; procedure, shortened: as §3
Rattus norvegicus [5] = experiment: Minimum effective dose at which significant increase in uterine eosinophil peroxidase (EPO) activity in rat was determined (in vivo); assay type: functional; settings: read-out: MED
Rattus norvegicus [6] = experiment: Percent protection of bone mineral density in the distal femur of OVX rat at a dose of 10 mg/kg/day; assay type: functional; procedure, shortened: as §2
Rattus norvegicus [7] = experiment: Dose required to reduce serum cholesterol by 50% relative to OVX controls was determined (in vivo); assay type: functional; procedure, shortened: as §3
Rattus norvegicus [8] = experiment: Percent protection of bone mineral density in the distal femur of OVX rat at a dose of 1 mg/kg/day; assay type: functional; procedure, shortened: as §2
Rattus norvegicus [9] = experiment: Percent decrease in serum cholesterol relative to OVX control at 0.1 mg/kg in rats; assay type: functional; procedure, shortened: as §3
Rattus norvegicus [10] = experiment: Minimum effective dose at which significant increase in uterine weight/body weight in rat was determined (in vivo); expressed as % increase relative to ovariectomized (OVX) controls; assay type: functional; procedure, shortened: as §1
MCF7 = experiment: Inhibition of MCF-7 cell proliferation stimulated by 10e-[…] M 17-beta-estradiol; Not active at the doses tested; assay type: functional, cell-based, Homo sapiens
Rattus norvegicus [11] = experiment: Eosinophil peroxidase activity expressed as Vmax was determined in rat (in vivo); assay type: functional
Estrogen receptor [12] = target: T1, Estrogen receptor (Homo sapiens, UniProt Q92731+P03372); settings: mcf7
Rattus norvegicus [13] = experiment: Percent decrease in serum cholesterol relative to OVX control at 0.1 mg/kg in rat was determined (in vivo); assay type: functional; procedure, shortened: as §3
Rattus norvegicus [14] = experiment: Percent decrease in serum cholesterol relative to OVX control at 1 mg/kg in rat; assay type: functional; procedure, shortened: as §3
Rattus norvegicus [15] = experiment: Eosinophil peroxidase activity expressed as Vmax was determined in rat (in vivo) Eosinophil peroxidase activity expressed as Vmax was determined in rat (in vivo); assay type: functional; set-up: unit not given here
Rattus norvegicus [16] = experiment: Percent protection of bone mineral density in the distal femur of OVX rat at a dose of 0.01 mg/kg/day; assay type: functional; procedure, shortened: as §2
Rattus norvegicus [17] = experiment: Percent decrease in serum cholesterol relative to OVX control at 10 mg/kg in rats; assay type: functional; procedure, shortened: as §3
Estrogen receptor [18] = target: T1, Estrogen receptor; experiment: In vitro relative binding affinity by competition with [3H]17-beta-estradiol for estrogen receptor in MCF-7 cell lysate; Not active at the doses tested; assay type: cell-based
Procedure, shortened: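 Human MCF-7 cell lysate (0.5–1.0 mg/mL total protein) incubated 18 h at 4 °C with 0.5 nM [3H]17β-estradiol and serial dilutions of test compound. Unbound radioligand removed with dextran/charcoal and centrifugation; bound label in the supernatant counted by scintillation. RBA = IC50(17β-estradiol)/IC50(test compound) × 100.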

Rattus norvegicus [19] = experiment: Percent protection of bone mineral density in the distal femur of 75-days old OVX rat at a dose of 10 mg/kg/day; assay type: functional; procedure, shortened: as §2
Rattus norvegicus [20] = experiment: Percent protection of bone mineral density in the distal femur of 75-days old OVX rat at a dose of 0.01 mg/kg/day; assay type: functional; procedure, shortened: as §2
Rattus norvegicus [21] = experiment: Percent protection of bone mineral density in the distal femur of 75-days old OVX rat at a dose of 0.1 mg/kg/day; assay type: functional; procedure, shortened: as §2

Structure (SMILES): O=C(c1ccc(OCCN2CCCCC2)cc1)c1c2ccc(O)cc2sc1[C@H]1CC[C@H](O)CC1
- minimal effective dose (Rattus norvegicus [1]): 0.1 mg/kg
- Protection (Rattus norvegicus [2]): 17%
- Decrease (Rattus norvegicus [3]): 60.4%
- Decrease (Rattus norvegicus [4]): 41.1%
- minimal effective dose (Rattus norvegicus [5]): > 10 mg/kg
- Protection (Rattus norvegicus [6]): 67.4%
- ED50 (Rattus norvegicus [7]): 1 mg/kg
- Protection (Rattus norvegicus [8]): 61.3%
- Decrease (Rattus norvegicus [9]): 48.7%
- Increase (Rattus norvegicus [10]): 46.7%

Structure (SMILES): Cl.O=C(c1ccc(OCCN2CCCCC2)cc1)c1c(-c2ccc(Cl)cc2)sc2ccccc12
- IC50 (MCF7): Not Active

Structure (SMILES): CCc1ccc(-c2sc3cc(O)ccc3c2C(=O)c2ccc(OCCN3CCCCC3)cc2)cc1
- minimal effective dose (Rattus norvegicus [1]): 10 mg/kg
- Decrease (Rattus norvegicus [3]): 57.4%
- minimal effective dose (Rattus norvegicus [5]): 1 mg/kg
- ED50 (Rattus norvegicus [7]): 4.3 mg/kg
- Increase (Rattus norvegicus [11]): 39.9 Vmax
- IC50 (Estrogen receptor [12]): 5 nM
- Increase (Rattus norvegicus [10]): 29.7%
- Decrease (Rattus norvegicus [13]): 3.3%
- Decrease (Rattus norvegicus [14]): 37.2%

Structure (SMILES): O=C(c1ccc(OCCN2CCCCC2)cc1)c1c(-c2ccc(O)c3ccccc23)sc2cc(O)ccc12
- minimal effective dose (Rattus norvegicus [1]): 0.1 mg/kg
- Protection (Rattus norvegicus [2]): 42.3%
- Decrease (Rattus norvegicus [3]): 59.9%
- Decrease (Rattus norvegicus [4]): 54.7%
- minimal effective dose (Rattus norvegicus [5]): 0.1 mg/kg
- ED50 (Rattus norvegicus [7]): 1.2 mg/kg
- Eosinophil peroxidase activity (Vmax) (Rattus norvegicus [15]): 29.4
- Protection (Rattus norvegicus [8]): 82.5%
- Protection (Rattus norvegicus [16]): 35.9%
- Decrease (Rattus norvegicus [9]): 31.6%
- IC50 (Estrogen receptor [12]): 2 nM
- Increase (Rattus norvegicus [10]): 59.6%

Structure (SMILES): COC(=O)c1ccc2c(C(=O)c3ccc(OCCN4CCCCC4)cc3)c(-c3ccc(O)cc3)sc2c1.Cl
- minimal effective dose (Rattus norvegicus [1]): 0.1 mg/kg
- Protection (Rattus norvegicus [2]): -10%
- Decrease (Rattus norvegicus [3]): 61%
- minimal effective dose (Rattus norvegicus [5]): > 10 mg/kg
- Protection (Rattus norvegicus [6]): 43.9%
- ED50 (Rattus norvegicus [7]): 2.8 mg/kg
- Protection (Rattus norvegicus [8]): 17%
- Increase (Rattus norvegicus [10]): 37.5%
- Decrease (Rattus norvegicus [13]): 13.8%
- Decrease (Rattus norvegicus [14]): 42.8%

Structure (SMILES): O=C(c1ccc(OCCN2CCCCC2)cc1)c1c(-c2cccc(O)c2)sc2cc(O)ccc12
- minimal effective dose (Rattus norvegicus [1]): > 10 mg/kg
- Protection (Rattus norvegicus [2]): -30.9%
- minimal effective dose (Rattus norvegicus [5]): > 10 mg/kg
- Protection (Rattus norvegicus [6]): 44.2%
- ED50 (Rattus norvegicus [7]): 0.8 mg/kg
- Protection (Rattus norvegicus [8]): 79.7%
- IC50 (Estrogen receptor [12]): 3.2 nM

Structure (SMILES): CC(C)c1ccc(-c2sc3cc(O)ccc3c2C(=O)c2ccc(OCCN3CCCCC3)cc2)cc1
- minimal effective dose (Rattus norvegicus [1]): 0.1 mg/kg
- Decrease (Rattus norvegicus [3]): 48.5%
- minimal effective dose (Rattus norvegicus [5]): 1 mg/kg
- ED50 (Rattus norvegicus [7]): 3.6 mg/kg
- Increase (Rattus norvegicus [11]): 33.3 Vmax
- IC50 (Estrogen receptor [12]): 30 nM
- Increase (Rattus norvegicus [10]): 24.9%
- Decrease (Rattus norvegicus [13]): -24.1%
- Decrease (Rattus norvegicus [14]): 47.1%

Structure (SMILES): O=C(c1ccc(OCCN2CCCCC2)cc1)c1c(Cc2ccc(O)cc2)sc2cc(O)ccc12
- minimal effective dose (Rattus norvegicus [1]): 5 mg/kg
- Decrease (Rattus norvegicus [4]): 41.7%
- minimal effective dose (Rattus norvegicus [5]): > 10 mg/kg
- ED50 (Rattus norvegicus [7]): 4 mg/kg
- Decrease (Rattus norvegicus [9]): -17.6%
- IC50 (Estrogen receptor [12]): 5 nM
- Increase (Rattus norvegicus [10]): 36.9%
- Decrease (Rattus norvegicus [17]): 54%

Structure (SMILES): C[C@]12CC[C@@H]3c4ccc(O)cc4CC[C@H]3[C@@H]1CC[C@@H]2O [ESTRADIOL]
- IC50 (MCF7): Not Active

Structure (SMILES): O=C(c1ccc(OCCN2CCCCC2)cc1)c1c(-c2ccc(O)cc2)sc2cc(O)ccc12 [RALOXIFENE]
- minimal effective dose (Rattus norvegicus [1]): 0.1 mg/kg
- Protection (Rattus norvegicus [2]): 50%
- Decrease (Rattus norvegicus [3]): 74%
- minimal effective dose (Rattus norvegicus [5]): > 10 mg/kg
- Protection (Rattus norvegicus [6]): 53.8%
- ED50 (Rattus norvegicus [7]): 0.2 mg/kg
- Protection (Rattus norvegicus [8]): 57.7%
- Protection (Rattus norvegicus [16]): 9.6%
- Increase (Rattus norvegicus [10]): 23.5%
- Decrease (Rattus norvegicus [13]): 44.9%
- Decrease (Rattus norvegicus [14]): 66.7%

Structure (SMILES): Cc1ccc2c(C(=O)c3ccc(OCCN4CCCCC4)cc3)c(-c3ccc(O)cc3)sc2c1.Cl
- minimal effective dose (Rattus norvegicus [1]): 1 mg/kg
- Decrease (Rattus norvegicus [3]): 21.6%
- minimal effective dose (Rattus norvegicus [5]): > 10 mg/kg
- ED50 (Rattus norvegicus [7]): > 10 mg/kg
- IC50 (Estrogen receptor [12]): 300 nM
- relative binding affinity (RBA) (Estrogen receptor [18]): inactive
- Increase (Rattus norvegicus [10]): 23.9%
- Decrease (Rattus norvegicus [13]): 16.9%
- Decrease (Rattus norvegicus [14]): 33.9%

Structure (SMILES): O=C(O)c1ccc2c(C(=O)c3ccc(OCCN4CCCCC4)cc3)c(-c3ccc(O)cc3)sc2c1
- minimal effective dose (Rattus norvegicus [1]): 1 mg/kg
- Decrease (Rattus norvegicus [3]): 53.3%
- minimal effective dose (Rattus norvegicus [5]): > 10 mg/kg
- ED50 (Rattus norvegicus [7]): 9 mg/kg
- IC50 (MCF7): Not Active
- relative binding affinity (RBA) (Estrogen receptor [18]): inactive
- Increase (Rattus norvegicus [10]): 40.8%
- Decrease (Rattus norvegicus [13]): -16.4%
- Decrease (Rattus norvegicus [14]): 12.5%

Structure (SMILES): O=C(c1ccc(OCCN2CCCCC2)cc1)c1c(-c2ccc(C(F)(F)F)cc2)sc2cc(O)ccc12
- minimal effective dose (Rattus norvegicus [1]): 5 mg/kg
- minimal effective dose (Rattus norvegicus [5]): 5 mg/kg
- ED50 (Rattus norvegicus [7]): 0.4 mg/kg
- IC50 (Estrogen receptor [12]): 1000 nM
- Decrease (Rattus norvegicus [17]): 71.5%

Structure (SMILES): O=C(c1ccc(OCCN2CCCCC2)cc1)c1c(-c2ccc(O)c(F)c2)sc2cc(O)ccc12
- minimal effective dose (Rattus norvegicus [1]): 0.1 mg/kg
- Protection (Rattus norvegicus [2]): 34.1%
- Decrease (Rattus norvegicus [3]): 55.3%
- minimal effective dose (Rattus norvegicus [5]): > 10 mg/kg
- Protection (Rattus norvegicus [6]): 69.8%
- ED50 (Rattus norvegicus [7]): 0.4 mg/kg
- Protection (Rattus norvegicus [8]): 68%
- Protection (Rattus norvegicus [16]): 34.5%
- IC50 (Estrogen receptor [12]): 0.3 nM
- Increase (Rattus norvegicus [10]): 34.3%
- Decrease (Rattus norvegicus [13]): 45.9%
- Decrease (Rattus norvegicus [14]): 59.2%

Structure (SMILES): Cl.O=C(c1ccc(OCCN2CCCCC2)cc1)c1c(-c2ccc(O)cc2)sc2ccccc12
- Protection (Rattus norvegicus [19]): 26.7%
- Protection (Rattus norvegicus [20]): -1.3%
- minimal effective dose (Rattus norvegicus [1]): 0.1 mg/kg
- Decrease (Rattus norvegicus [3]): 67.4%
- minimal effective dose (Rattus norvegicus [5]): > 10 mg/kg
- ED50 (Rattus norvegicus [7]): < 0.1 mg/kg
- Protection (Rattus norvegicus [21]): -4%
- Protection (Rattus norvegicus [8]): 41.8%
- IC50 (Estrogen receptor [12]): 35 nM
- Increase (Rattus norvegicus [10]): 39.2%
- Decrease (Rattus norvegicus [13]): 70.7%
- Decrease (Rattus norvegicus [14]): 69.9%
